Measured values: ChEMBL document CHEMBL4706601, “The endocannabinoid system dual-target ligand N-cycloheptyl-1,2-dihydro-5-bromo-1-(4-fluorobenzyl)-6-methyl-2-oxo-pyridine-3-carboxamide improves disease severity in a mouse model of multiple sclerosis” (Eur J Med Chem, 2020)
pEC50, pIC50, pKi: −log10 of the molar value. Active and inactive are the calls of the source.

Experiments:
[1] = target: T1, Cannabinoid receptor 2 (Homo sapiens, UniProt P34972); experiment: Displacement of [3H]CP55940 from recombinant human CB2R expressed in CHO cell membranes incubated for 90 mins; set-up: species or system Membrane
[2] = target: T2, Monoglyceride lipase (Homo sapiens, UniProt Q99685); experiment: Inhibition of MAGL in human U937 cells using [glycerol-1,2,3-3H]2-OG as substrate preincubated for 15 mins followed by substrate addition and measured after 15 mins by liquid scintillation spectroscopy; type: cell-based, U-937
T2 sequence (Q99685 whole entry): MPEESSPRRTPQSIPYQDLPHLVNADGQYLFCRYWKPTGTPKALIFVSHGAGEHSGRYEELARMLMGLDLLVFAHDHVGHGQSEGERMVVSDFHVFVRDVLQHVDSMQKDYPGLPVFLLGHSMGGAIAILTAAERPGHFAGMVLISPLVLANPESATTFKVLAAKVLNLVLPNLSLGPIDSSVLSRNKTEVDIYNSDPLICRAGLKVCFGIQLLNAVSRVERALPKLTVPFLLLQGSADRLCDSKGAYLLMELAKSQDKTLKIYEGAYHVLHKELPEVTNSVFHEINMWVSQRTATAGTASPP
Method in brief: (§1)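 Intact U937 cells, 10^6 per condition, pre-incubated with compound 15 min at 37 °C with shaking (screen at 10 μM; full curves for hits). Substrate: 1 μM AEA with 1 nM [3H]AEA (FAAH) or 10 μM 2-OG with 5 nM [3H]2-OG (MAGL), 15 min at 37 °C. Stopped with CHCl3:MeOH 1:1, aqueous tritium counted; mean ± SD, ≥3 experiments in triplicate.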

[3] = target: T3, Fatty-acid amide hydrolase 1 (Homo sapiens, UniProt O00519); experiment: Inhibition of FAAH in human U937 cells using [ethanolamine-1-3H]AEA as substrate preincubated for 15 mins followed by substrate addition and measured after 15 mins by liquid scintillation spectroscopy; type: cell-based, U-937; method in brief: as §1
T3 sequence (O00519 whole entry): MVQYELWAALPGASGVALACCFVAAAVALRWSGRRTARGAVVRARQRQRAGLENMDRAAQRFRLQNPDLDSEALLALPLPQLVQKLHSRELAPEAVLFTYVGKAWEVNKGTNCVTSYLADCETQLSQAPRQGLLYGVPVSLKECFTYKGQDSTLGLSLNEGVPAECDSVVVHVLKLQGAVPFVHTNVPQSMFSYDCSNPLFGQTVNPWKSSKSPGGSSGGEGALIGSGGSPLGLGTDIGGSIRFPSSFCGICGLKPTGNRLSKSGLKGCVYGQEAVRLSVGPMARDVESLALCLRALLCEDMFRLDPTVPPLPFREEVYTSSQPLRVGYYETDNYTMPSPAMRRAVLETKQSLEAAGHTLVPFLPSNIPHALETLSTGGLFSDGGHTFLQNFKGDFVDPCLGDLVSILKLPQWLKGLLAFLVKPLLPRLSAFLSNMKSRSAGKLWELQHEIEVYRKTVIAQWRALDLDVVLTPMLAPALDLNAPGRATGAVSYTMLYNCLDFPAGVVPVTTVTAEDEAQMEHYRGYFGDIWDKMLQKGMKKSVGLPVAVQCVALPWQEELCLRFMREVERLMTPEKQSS

[4] = target: T4, Monoacylglycerol lipase ABHD6 (Homo sapiens, UniProt Q9BV23); experiment: Inhibition of human ABHD6 expressed in HEK293 cells using 2-OG as substrate preincubated for 30 mins followed by substrate addition and measured after 5 mins by liquid scintillation spectroscopy; type: cell-based
T4 sequence (Q9BV23 whole entry): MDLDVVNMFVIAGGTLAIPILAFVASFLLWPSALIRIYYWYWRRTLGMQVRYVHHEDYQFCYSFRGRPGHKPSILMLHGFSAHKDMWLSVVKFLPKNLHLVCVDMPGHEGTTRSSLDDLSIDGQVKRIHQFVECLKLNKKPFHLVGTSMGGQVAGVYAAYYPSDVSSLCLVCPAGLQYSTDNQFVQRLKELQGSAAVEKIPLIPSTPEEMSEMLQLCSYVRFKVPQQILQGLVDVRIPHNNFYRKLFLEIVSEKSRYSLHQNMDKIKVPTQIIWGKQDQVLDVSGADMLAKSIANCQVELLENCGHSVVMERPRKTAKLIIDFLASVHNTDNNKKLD
Method in brief: (§2)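 Homogenates (40 µg) from HEK293 stably expressing hABHD6 or hABHD12 pre-incubated with compound 30 min at 37 °C in […], 0.1% BSA, pH 7.6; then 10 μM 2-OG for 5 min at 37 °C. Aqueous phase tritium counted after CHCl3:MeOH stop; no-enzyme blanks and non-transfected HEK293 hydrolysis subtracted. Controls WWL70 10 μM, THL 20 μM.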

[5] = species: Homo sapiens; experiment: Selectivity index, ratio of Ki for human CB1R expressed in CHO cell membranes to Ki for human CB2R expressed in CHO cell membranes; type: cell-based
[6] = target: T5, Lysophosphatidylserine lipase ABHD12 (Homo sapiens, UniProt Q8N2K0); experiment: Inhibition of human ABHD12 expressed in HEK293 cells using 2-OG as substrate preincubated for 30 mins followed by substrate addition and measured after 5 mins by liquid scintillation spectroscopy; type: cell-based; method in brief: as §2
T5 sequence (Q8N2K0 whole entry): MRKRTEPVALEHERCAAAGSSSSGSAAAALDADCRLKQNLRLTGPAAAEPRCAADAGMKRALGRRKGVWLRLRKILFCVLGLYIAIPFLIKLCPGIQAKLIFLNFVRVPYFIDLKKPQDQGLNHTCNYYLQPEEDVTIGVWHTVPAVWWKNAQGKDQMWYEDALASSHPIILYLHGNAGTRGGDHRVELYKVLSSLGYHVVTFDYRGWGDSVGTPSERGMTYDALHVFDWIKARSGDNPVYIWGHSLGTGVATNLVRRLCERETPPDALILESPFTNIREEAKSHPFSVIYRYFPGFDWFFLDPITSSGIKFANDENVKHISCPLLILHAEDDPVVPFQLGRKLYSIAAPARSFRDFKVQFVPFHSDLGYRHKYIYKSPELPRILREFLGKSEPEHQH

[7] = target: T6, Cannabinoid receptor 1 (Homo sapiens, UniProt P21554); experiment: Displacement of [3H]CP55940 from recombinant human CB1R expressed in CHO cell membranes incubated for 90 mins; set-up: species or system Membrane
[8] = target: T1, Cannabinoid receptor 2; experiment: Agonist activity at human CB2R expressed in CHO cell membranes after 90 mins by [35S]GTPgammaS assay; type: functional, Membrane
Method in brief: (§3)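 In-house CHO membranes expressing hCB1 or hCB2 (10 µg) in 50 mM Tris-HCl, 3 mM MgCl2, 0.2 mM EDTA, 100 mM NaCl, 0.5% fatty-acid-free BSA, pH 7.4, with 10 μM GDP and 0.1 nM [35S]GTPγS. Incubated 90 min at 30 °C; antagonist pre-incubated 30 min. Nonspecific binding with 10 μM GTPγS; bound label by filtration and counting; ≥3 experiments in triplicate.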

[9] = target: T6, Cannabinoid receptor 1; experiment: Agonist activity at human CB1R expressed in CHO cell membranes after 90 mins by [35S]GTPgammaS assay; type: functional, Membrane; method in brief: as §3
[10] = target: T1, Cannabinoid receptor 2; experiment: Inverse agonist activity at human CB2R expressed in CHO cell membranes after 90 mins by [35S]GTPgammaS assay; type: functional, Membrane; method in brief: as §3
[11] = tested on: Mus musculus; experiment: In vivo agonist activity at CB1R in BALB/c mouse assessed as reduction in body temperature at 5 mg/kg, ip measured after 1 hr by tetrad test; type: functional, organism-based
Method in brief: (§4)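 BALB/c mice given 5 mg/kg i.p. in DMSO (20 µL), tested 1 h later. Rectal temperature change from basal; catalepsy by bar test (4 cm bar, 120 s cut-off); locomotion by rotarod latency to fall at 4 rpm (120 s cut-off, 3 trials); analgesia by hot plate at 54-56 °C, first paw lick or shake. n = 5-20 per group.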

[12] = tested on: Mus musculus; experiment: In vivo agonist activity at CB1R in BALB/c mouse assessed as induction of analgesia at 5 mg/kg, ip measured after 1 hr by hotplate test; type: functional, organism-based; method in brief: as §4
[13] = tested on: Mus musculus; experiment: In vivo agonist activity at CB1R in BALB/c mouse assessed as catalpesy-like behaviour by measuring increase in immobility time at 5 mg/kg, ip measured after 1 hr by bar test; type: functional, organism-based; method in brief: as §4
[14] = tested on: Mus musculus; experiment: In vivo agonist activity at CB1R in BALB/c mouse assessed as reduction in spontaneous locomotion at 5 mg/kg, ip measured after 1 hr by rotarod test; type: functional, organism-based; method in brief: as §4
[15] = target: T6, Cannabinoid receptor 1; experiment: Antagonist activity at human CB1R expressed in CHO cell membranes preincubated for 30 mins followed by GTPgammaS addition and measured after 90 mins by [35S]GTPgammaS assay; type: functional, Membrane; method in brief: as §3
[16] = target: Cannabinoid receptor 1 (Rattus norvegicus) (UniProt P20272); experiment: Agonist activity at CB1R in Sprague-Dawley rat hippocampal synaptosomes assessed as inhibition of 4-AP evoked glutamate release at 10 uM preincubated for 8 mins followed by 4-AP addition by HPLC analysis; type: subcellular; details: Hippocampus, filed as agonist
Method in brief: (§5)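 Rat (male Sprague Dawley, 200-250 g) hippocampal synaptosomes from Percoll gradient, superfused at 37 °C (0.5 ml/min); 4-AP 600 μM for 2 min. Compounds and antagonists (SR141716A, SR144528, 1 μM) added 8 min before 4-AP and kept during it; basal effects tested by 2-min exposure alone. Endogenous glutamate by HPLC as pmol/mg protein; overflow = stimulated minus basal in control chambers; n = 3–9, triplicate.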

[17] = target: Cannabinoid receptor 1 (Rattus norvegicus) (UniProt P20272); experiment: Agonist activity at CB1R in Sprague-Dawley rat hippocampal synaptosomes assessed as inhibition of 4-AP evoked glutamate release at 10 uM preincubated for 8 mins followed by 4-AP addition in presence of 1 uM CB2R antagonist, SR144528 by HPLC analysis; type: subcellular; details: Hippocampus, filed as agonist; method in brief: as §5

T6 sequence (P21554 whole entry): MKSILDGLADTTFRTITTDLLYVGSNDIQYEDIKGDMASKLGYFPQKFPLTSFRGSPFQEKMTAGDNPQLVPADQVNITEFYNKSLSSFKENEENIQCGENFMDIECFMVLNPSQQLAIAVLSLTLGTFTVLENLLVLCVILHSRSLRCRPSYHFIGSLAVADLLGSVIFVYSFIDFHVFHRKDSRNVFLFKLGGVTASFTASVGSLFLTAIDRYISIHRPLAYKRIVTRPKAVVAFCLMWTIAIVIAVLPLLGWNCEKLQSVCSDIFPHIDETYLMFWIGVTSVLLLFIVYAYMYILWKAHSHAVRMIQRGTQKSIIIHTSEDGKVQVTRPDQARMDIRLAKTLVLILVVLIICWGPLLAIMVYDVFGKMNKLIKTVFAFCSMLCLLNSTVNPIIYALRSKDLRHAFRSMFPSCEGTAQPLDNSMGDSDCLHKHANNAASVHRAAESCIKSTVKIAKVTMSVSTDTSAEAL
T1 sequence (P34972 whole entry): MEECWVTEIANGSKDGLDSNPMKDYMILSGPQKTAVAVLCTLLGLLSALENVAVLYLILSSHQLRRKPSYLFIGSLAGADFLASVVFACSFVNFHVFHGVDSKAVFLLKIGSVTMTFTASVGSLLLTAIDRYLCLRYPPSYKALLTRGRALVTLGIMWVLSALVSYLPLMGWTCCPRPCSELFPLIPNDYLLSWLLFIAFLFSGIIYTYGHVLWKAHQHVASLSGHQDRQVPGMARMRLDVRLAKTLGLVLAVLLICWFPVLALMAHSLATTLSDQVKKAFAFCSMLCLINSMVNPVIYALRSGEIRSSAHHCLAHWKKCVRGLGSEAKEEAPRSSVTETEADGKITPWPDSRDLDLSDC
Cannabinoid receptor 1 (Rattus norvegicus), sequence (P20272 whole entry, the tested form may be a part): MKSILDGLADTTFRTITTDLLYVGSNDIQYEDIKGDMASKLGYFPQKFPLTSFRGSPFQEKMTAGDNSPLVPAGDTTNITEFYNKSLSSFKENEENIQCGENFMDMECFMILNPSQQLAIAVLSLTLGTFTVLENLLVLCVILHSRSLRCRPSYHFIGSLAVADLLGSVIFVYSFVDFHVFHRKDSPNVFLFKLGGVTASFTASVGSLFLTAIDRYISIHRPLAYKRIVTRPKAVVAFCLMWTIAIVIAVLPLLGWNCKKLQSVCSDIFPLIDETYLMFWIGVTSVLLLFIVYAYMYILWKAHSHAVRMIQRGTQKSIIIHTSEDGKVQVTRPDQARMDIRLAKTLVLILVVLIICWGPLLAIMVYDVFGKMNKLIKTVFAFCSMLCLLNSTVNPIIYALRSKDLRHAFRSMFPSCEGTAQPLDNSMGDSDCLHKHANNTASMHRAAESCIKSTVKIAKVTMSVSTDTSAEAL

Compound | pKi [1] | pIC50 [2] | pIC50 [3] | pIC50 [4] | Ratio Ki [5] | pIC50 [6] | pKi [7] | pEC50 [8] | pEC50 [9] | pEC50 [10] | Activity [11] | Activity [12] | Activity [13] | Activity [14] | pEC50 [15] | Activity [16] | Activity [17]
Cc1c(F)cc(C(=O)NC2CCCCCC2)c(=O)n1Cc1ccc(F)cc1 | 8.24 | < 5.00 | < 5.00 | < 5.00 | 0.86 | < 5.00 | 8.31 | 7.61 | 7.36 | – | – | – | – | – | – | – | –
CO[C@@H]1O[C@H](CNC(=O)c2cc(Br)c(C)n(Cc3ccc(F)cc3)c2=O)[C@H](O)[C@H](O)[C@H]1O | < 5.00 | < 5.00 | < 5.00 | < 5.00 | – | < 5.00 | < 5.00 | – | – | – | – | – | – | – | – | – | –
Cc1nc(OCc2ccc(F)cc2)c(C(=O)NC2CCCCCC2)cc1Br | 8.82 | < 5.00 | < 5.00 | < 5.00 | – | 5.68 | 7.12 | 7.50 | 6.23 | – | – | – | – | – | – | – | –
Cc1c(Cl)cc(C(=O)NC2CCCCCC2)c(=O)n1Cc1ccc(F)cc1 | 8.37 | < 5.00 | 5.23 | < 5.00 | 0.86 | < 5.00 | 8.43 | 8.48 | 8.95 | – | – | – | – | – | – | – | –
Cc1nc(OCc2ccc(F)cc2)c(C(=O)NC2CCCCCC2)cc1-c1ccc(F)cc1 | 6.27 | < 5.00 | < 5.00 | < 5.00 | – | < 5.00 | 5.34 | – | – | – | – | – | – | – | – | – | –
Cc1c(-c2ccccc2)cc(C(=O)NC2CCCCCC2)c(=O)n1Cc1ccc(F)cc1 | 8.24 | < 5.00 | 6.25 | < 5.00 | – | < 5.00 | 6.75 | – | – | 7.77 | inactive | inactive | inactive | inactive | 9.44 | – | –
CC(=O)N[C@@H]1[C@@H](O)[C@H](O)[C@@H](CO)O[C@H]1NC(=O)c1cc(Br)c(C)n(Cc2ccc(F)cc2)c1=O | < 5.00 | < 5.00 | < 5.00 | < 5.00 | – | < 5.00 | < 5.00 | – | – | – | – | – | – | – | – | – | –
CCCCC/C=C\C/C=C\C/C=C\C/C=C\CCCC(=O)NCCCl | – | – | – | – | – | – | – | – | – | – | – | – | – | – | – | Active | Active
Cc1ccc(C(=O)NC2CCCCCC2)c(=O)n1Cc1ccc(F)cc1 | 8.33 | < 5.00 | < 5.00 | < 5.00 | – | < 5.00 | 7.42 | 8.38 | 7.39 | – | – | – | – | – | – | – | –
Cc1c(Br)cc(C(=O)NC2CCNCC2)c(=O)n1Cc1ccc(F)cc1 | < 5.00 | < 5.00 | < 5.00 | < 5.00 | – | < 5.00 | < 5.00 | – | – | – | – | – | – | – | – | – | –
COc1ccc(-c2cc(C(=O)NC3CCCCCC3)c(OCc3ccc(F)cc3)nc2C)cc1 | 6.04 | < 5.00 | < 5.00 | 6.28 | – | < 5.00 | < 5.00 | – | – | – | – | – | – | – | – | – | –
Cc1ccc(C(=O)NC2CCCCCC2)c(OCc2ccc(F)cc2)n1 | 7.47 | < 5.00 | < 5.00 | < 5.00 | 0.49 | < 5.00 | 7.78 | 7.93 | 7.06 | – | – | – | – | – | – | – | –
